Bioassay records as filed in PubChem BioAssay.
A selection: hits, their analogues and other compounds. The true share with any hit is near 3.5%.
MrgX1 ag: activates human MrgX1 receptor signaling; Q96LB2; AID 588627; hit rate 0.44% among 310,000; MrgX1-HEK293 cells, Fluo-4 calcium fluorescence, agonist mode; stronger effect = higher value; B-score at 10 µM;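 active = calcium response B-score plate-corrected fluorescence ratio at least 3 library SD, with starting fluorescence B-score inside 5 SD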
Target sequence (Q96LB2 whole entry, looked up): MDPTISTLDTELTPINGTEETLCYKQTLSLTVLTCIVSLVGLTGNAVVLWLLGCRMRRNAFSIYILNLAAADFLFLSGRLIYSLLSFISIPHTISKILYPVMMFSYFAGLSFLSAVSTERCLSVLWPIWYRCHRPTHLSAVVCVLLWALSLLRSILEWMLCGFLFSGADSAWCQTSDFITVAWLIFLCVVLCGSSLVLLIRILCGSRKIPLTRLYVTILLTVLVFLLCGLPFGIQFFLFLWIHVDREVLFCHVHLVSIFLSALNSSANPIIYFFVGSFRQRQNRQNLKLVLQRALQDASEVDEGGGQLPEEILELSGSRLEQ
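Assay system: stable human MrgX1 HEK293 cell line. Quantity: 15,000 cells per well. Schedule: cells plated overnight, dye loaded 0.5 h 37 °C, 0.5 h room temperature. Detection: Fluo-4 NW calcium-flux fluorescence, kinetic read. Read-out basis: peak-minus-minimum fluorescence over baseline, converted to B scores. Control set: positive and negative control wells on each plate.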
RGS4 block: inhibitors of human RGS4; P49798; HEK293 M3R/RGS4 inducible, Fluo-4 calcium flux; stronger effect = higher value; triggered by carbachol at its EC20; B-score at 10 µM; hit rate 0.45% among 310,000; AID 463165;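 active = B-score, a plate-corrected calcium signal, over three deviations above library mean, with baseline fluorescence within five deviations of library mean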;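 note: RGS4 expression induced by doxycycline in cells with stable M3 receptor; B-score is computed from the integrated fluorescence ratio over baseline after carbachol; higher B-score means a larger calcium signal and so more RGS4 inhibition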
Target sequence (P49798 whole entry, looked up): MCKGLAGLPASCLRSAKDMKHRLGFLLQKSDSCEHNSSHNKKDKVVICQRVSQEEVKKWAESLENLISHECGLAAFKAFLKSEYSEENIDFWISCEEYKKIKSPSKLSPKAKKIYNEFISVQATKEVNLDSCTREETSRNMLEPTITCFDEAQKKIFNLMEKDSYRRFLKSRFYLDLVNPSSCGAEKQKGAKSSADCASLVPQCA
MrgX1 antag: antagonists of human MrgX1 receptor. Q96LB2. MRGX1-HEK293 calcium flux, Fluo-4, BAM8-22 antagonism; stronger effect = lower value. B-score at 10 µM. hit rate 1.3% among 310,000;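 active = calcium-response B-score plate-corrected more than 3 library SD below zero, starting fluorescence within 5 deviations, no agonist response on first addition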;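 note: peak minus trough fluorescence over baseline after final BAM8-22 challenge near maximal dose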
MrgX1 PAM: human MrgX1 positive allosteric modulation, primary screen. Q96LB2. MrgX1-HEK293, Fluo-4 calcium flux, FDSS; stronger effect = higher value. B-score at 10 µM. hit rate 0.63% among 310,000. AID 588675;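 active = plate-corrected calcium response at least 3 library SD above typical, normal starting fluorescence, not activating the receptor alone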;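 note: compound read alongside a low EC10 to EC30 dose of BAM8-22 agonist; peak minus trough fluorescence over baseline measured at the second addition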
RGS4 act: RGS4 potentiation or activation. HEK293 M3R/inducible RGS4, carbachol calcium flux Fluo4; stronger effect = lower value. B-score at 10 µM. hit rate 0.92% among 310,000;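 active = B-score of the integrated calcium signal more than 4 SD below the library mean, with starting fluorescence not abnormally high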;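 note: negative B-score means reduced calcium response which marks RGS4 activation or potentiation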
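test system = M3R-expressing HEK293 line, RGS4 induced by doxycycline | probe or stimulus = carbachol at ECmax as muscarinic agonist stimulus | timing = dye loading 30 min 37 °C, buffer rest 30 min RT | signal = calcium dye Fluo4 fluorescence | evaluation = B score from integrated fluorescence ratio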
RGS4 act valid: RGS4 activation, validation assay | hit rate 89% among 1,100 | inhibition, % at 10 µM | AID 602282 | shares compounds with RGS4 act | HEK293 M3R/RGS4 inducible, carbachol calcium flux Fluo4;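 active = inhibition above 3 SD of the buffer control wells, cut at about 41% in these data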;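 note: signal is the integrated peak-minus-minimum Fluo4 fluorescence over baseline ratio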
M3R Ca counter: counter-screen for RGS4 activators: effect in non-induced cells | shares compounds with RGS4 act | HEK293 M3R non-induced RGS4, Fluo4 calcium flux; after carbachol challenge at its EC90 | inhibition, % at 10 µM | hit rate 82% among 1,100 | AID 602283;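 active = inhibition exceeding 3 SD of buffer-only control wells, cut at about 26% in these data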;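 note: percent drop in integrated peak-minus-baseline over baseline Fluo4 ratio after carbachol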
Numbers stand for hits; - = inactive; . = not tested or not shown.

SMILES	MrgX1 ag	RGS4 block	MrgX1 antag	MrgX1 PAM	RGS4 act	RGS4 act valid	M3R Ca counter
CCNc1nc(NC(C)(C)C)nc(N2CCCC2)n1	-	-	-	-	-9.01	82.5	47.3
CC(C)(C)c1cc(C(=O)NCc2cc(F)cc3c2OCOC3)n(Cc2ccccc2)n1	-	-	-	-	-8.4	92.0	56.3
CC(C)(C)CC(C)(C)NCC(O)COc1ccc2c(c1)CCC2 (configuration not stated)	-	-	-	-	-10	92	55
OC(CN1CCN(C(c2ccccc2)c2ccccc2)CC1)c1ccc(Br)cc1 (configuration not stated)	-	-	-	-	-13	92	79
COc1ccc(C)cc1NC(=O)c1ccc(NS(=O)(=O)c2cccs2)cc1	-	-	-	-	-	.	.
O=S(=O)(Cc1ccccc1)Nc1ccccc1	-	-	-	-	-	.	.
Cc1cc(=O)n2c3ccccc3n(CC(O)CN3CCN(Cc4ccccc4)CC3)c2c1C#N (configuration not stated)	-	-	-	-	-10	74	43
COc1ccc(-c2cc(C(=O)N(C)CC(=O)Nc3cccc(F)c3)c3ccccc3n2)cc1	-	-	-	-	-8.2	70	28
CCN(CC)CC#CCOC(c1ccccc1)c1ccccc1	-	-	-	-	-9.2	88	57
CCN(CC)CC#CCC(O)(c1ccccc1)c1ccccc1	-	-	-	-	-7.7	90	52
COc1ccc(NC(=O)CN(C)C(=O)c2cc(-c3ccccc3)nc3ccccc23)cc1	-	-	-	-	-8.4	48	-
COc1ccc(OC)c(/C=N/NC(=O)CCN2CCN(C(c3ccccc3)c3ccccc3)CC2)c1	-	-	-	-	-10.8	92.5	93.8
COCCCNC(=O)CN(c1ccc(OC)cc1)S(=O)(=O)c1ccc(NC(C)=O)cc1	-	-	-	-	-	.	.
N#CCCn1nc(-c2ccc([N+](=O)[O-])cc2)cc1Nc1ccccc1NC(=O)C(F)(F)F	-	-	-	-	-	.	.
Cc1nn2c(N3CCOCC3)cc(C(C)(C)C)nc2c1-c1ccc(Cl)cc1	.	-	.	.	-	.	.
S=c1[nH]nc(-c2ccc(Cl)cc2Cl)n1Cc1ccccc1	-	-	-	-	-7.75	91.0	57.8
Cc1cccc(C)c1C(=NCCCN(C)C)c1ccccc1	-	-	-	-	-9.39	92.5	80.3
O=C(NC1CCCCC1)C(c1ccccc1)N1CCCC1 (configuration not stated)	-	-	-	-	-8.8	94	64
CCN1C(=O)/C(=C\c2cccn2-c2ccc([N+](=O)[O-])cc2)N(CC)C1=S	-	-	-	-	-	.	.
CCCCCCCOC(=O)c1ccc(OC(=O)c2cccnc2)cc1	-	-	-	-	-8.42	90.5	58.8
COc1cccc(OC)c1C(=O)Nc1cccnc1	-	-	-	-	-	.	.
COc1ccc(NC(=O)CNC(=O)Cc2ccccc2)cc1	-	-	-	-	-	.	.
O=C(O)c1cccc(Nc2nc(-c3cccnc3)nc3ccccc23)c1	-	-	-	-	-	.	.
Nc1nc(Nc2ccccc2)nc2ccccc12	-	-	-	-	-	.	.
O=C1Cc2ccccc2N1c1ccccc1	-	-	-	-	-	.	.
SMILES	MrgX1 ag	RGS4 block	MrgX1 antag	MrgX1 PAM	RGS4 act	RGS4 act valid	M3R Ca counter
CC(C)=CCc1c(O)ccc2c1OC(c1ccc(O)c(O)c1)CC2=O (configuration not stated)	-	-	-	-	-8.7	93.0	78.3
Cc1cc(Cl)c2cc3ccccc3cc2n1	-	-	-	-	-	.	.
O=C(/C=C/c1ccco1)N(Cc1ccccc1F)C1CCS(=O)(=O)C1 (configuration not stated)	-	-	-	-	-	.	.
O=c1cnc2cc([N+](=O)[O-])ccc2[nH]1	-	-	-	-	-	.	.
CC(=O)c1ccc(N2CCN(CC(O)COC(c3ccccc3)c3ccccc3)CC2)cc1 (configuration not stated)	-	-	-	-	-7.7	62	84
CCOC(=O)C1=C(c2ccccc2)NC(=S)NC1c1cccc([N+](=O)[O-])c1 (configuration not stated)	-	-	-	-	-	.	.
COc1ccc(C(=O)/C=C/c2ccc(OCc3ccccc3)cc2)cc1CSCC(=O)O	-	-	-	-	-	.	.
Cc1cccc(N2CCN(C(=O)CSc3nc4ccccc4nc3N3CC(C)OC(C)C3)CC2)c1C (configuration not stated)	-	-	-	-	-8.09	85.0	83.8
Clc1ccccc1C1Nc2cccc3cccc(c23)N1	-	-	-	-	-	.	.
Cc1ccccc1NS(=O)(=O)c1nnc(NC(=O)c2ccccc2C)s1	-	-	-	-	-	.	.
CCC(C)Sc1nc2c(cnn2-c2ccc(C)cc2)c(=O)[nH]1 (configuration not stated)	-	-	-	-	-	.	.
CCc1cccc(OCC(=O)Nc2ccc(S(=O)(=O)N3CCCC3)cc2)c1	-	-	-	-	-	.	.
CCOc1ccc(-n2cc(-c3ccccc3)c3c(N4CCOCC4)ncnc32)cc1	-	-	-	-	-8.2	62	-
CC(C)CC1CCCCC1OC(=O)C[N+]1(C)CCCCC1 (configuration not stated)	-	-	-	-	-11	92	87
COC(=O)C(Nc1ccccc1Cl)(c1cc(C)c(O)c(C)c1)C(F)(F)F (configuration not stated)	-	-	-	-	-9.6	93	97
CC1=NN(c2ccccc2)C(=O)/C1=C/c1cccc(C)c1	-	-	-	-	-	.	.
c1ccc(CCNc2ncnc3nc[nH]c23)cc1	-	-	-	-	-	.	.
CN(C)CCCNC(=O)N1c2ccccc2Sc2ccccc21	-	-	-	-	-11	92	91
CCOC(=O)C1=C(C)N=C2SC(C)C(=O)N2C1c1cccc(F)c1 (configuration not stated)	-	-	-	-	-8.1	-	-
NC(=O)NC(=O)COC(=O)c1ccc2c(c1)C(=O)N(Cc1ccccc1)C2=O	-	-	-	-	-	.	.
CCCCc1c(O)cc(C)[nH]c1=O	-	-	-	-	-	.	.
OCCC#Cc1c(-c2ccsc2)sc2ccccc12	-	-	-	-	-	.	.
Cc1ccc(S(=O)(=O)n2nc(-c3ccco3)nc2SCc2ccccc2)cc1	-	-	-	-	-	.	.
CC(C)n1cc([C@@H]2C[C@H]3CN(Cc4cccc(Cl)c4)C(=O)[C@]34CCCN24)cn1	-	-	-	-	-7.6	46	84
CCCC(NC(=O)CCc1c(C)c2cc3c4c(oc3c(C)c2oc1=O)CCCC4)C(=O)O (configuration not stated)	-	-	-	-	-	.	.
CC(C)CC(=O)Nc1c2c(nn1-c1ccc(F)cc1)CS(=O)C2 (configuration not stated)	-	-	-	-	-	.	.
CCOC1=C/C(=C/c2c(N)n3nc(-c4ccccc4)sc3nc2=O)C=CC1=O	.	-	.	.	-12	65	33
